Sampled rows, rich in hits. Any-hit rate of the full collection: about 2.6%.
Granule exo inh: LAMP-1 surface exposure blockers, TALL-104 cells – cell-based, flow cytometry, MLPCN library, primary screen; 360,000 tested, 0.66% active; AID 651702, 2012; TALL-104 LAMP-1 surface exposure; cells stimulated with thapsigargin and PMA; inhibition, % at 10 µM;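 active = inhibition above about 55%, limit read from the data; inconclusive = no clear call, values can overlap the other calls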
MC4R barr agon: MC4R agonists recruiting beta-arrestin, primary screen, cell-based, luminescence, agonist arm of biased-ligand search | 360,000 tested, 0.98% active | Melanocortin receptor 4 (Homo sapiens), P32245 | activation, % at 8.9 µM | U2OS MC4R beta-arrestin complementation; percent of melanotan II response, DMSO zero;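 active = activation above a per-plate cutoff, the mean activation of sample wells on that plate plus 3 SD, cut at about 8% in these data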
Target sequence (P32245 whole entry, looked up): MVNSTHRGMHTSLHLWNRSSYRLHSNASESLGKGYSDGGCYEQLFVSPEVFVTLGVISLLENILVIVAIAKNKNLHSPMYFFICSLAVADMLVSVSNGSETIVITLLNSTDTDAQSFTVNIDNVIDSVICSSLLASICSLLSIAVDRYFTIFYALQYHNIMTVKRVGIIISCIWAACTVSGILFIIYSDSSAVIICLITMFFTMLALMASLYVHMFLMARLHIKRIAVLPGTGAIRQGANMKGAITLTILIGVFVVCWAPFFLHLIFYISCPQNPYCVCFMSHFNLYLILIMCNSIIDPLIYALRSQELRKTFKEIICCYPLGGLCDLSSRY
PGE2 EP2 inh: human EP2 receptor antagonists, primary screen, TR-FRET cAMP, C6 glioma cells; C6 glioma cells expressing human EP2; cells stimulated with saturating PGE2; inhibition, % at 25 µM; 260,000 tested, 0.52% active; AID 1422, 2008;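 active = percent inhibition above 40 after rounding to a whole number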;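 also: rat C6 glioma host cells with rolipram phosphodiesterase inhibitor present; the protocol text gives 20 µM as final concentration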
Target sequence (P43116 whole entry, looked up): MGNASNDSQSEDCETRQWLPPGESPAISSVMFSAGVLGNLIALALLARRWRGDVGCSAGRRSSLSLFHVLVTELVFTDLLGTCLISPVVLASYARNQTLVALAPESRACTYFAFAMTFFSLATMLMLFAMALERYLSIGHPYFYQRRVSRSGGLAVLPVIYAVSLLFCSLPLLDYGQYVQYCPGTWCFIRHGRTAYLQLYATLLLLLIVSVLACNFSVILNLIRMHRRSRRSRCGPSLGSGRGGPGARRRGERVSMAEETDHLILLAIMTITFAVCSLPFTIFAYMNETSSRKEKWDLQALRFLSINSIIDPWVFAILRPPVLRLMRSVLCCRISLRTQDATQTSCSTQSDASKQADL
MC4R antag cAMP: MC4R antagonists of cAMP signaling, primary screen, cell-based, TR-FRET, antagonist arm of biased-ligand search | Melanocortin receptor 4 (Homo sapiens), P32245 | MC4R-expressing cells, MTII-stimulated cAMP, LANCE TR-FRET | inhibition, % at 6.5 µM | 360,000 tested, 0.48% active | AID 540295, 2011;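 active = inhibition above its plate's cutoff, the mean of tested wells on that plate plus 3 SD, cut at about 29% in these data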
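Test system: U2OS cells stably expressing human melanocortin 4 receptor (MC4R); also added: Melanotan II challenge; compound: 6.5 µM single dose; timing: 30-min compound preincubation, 1-h Melanotan II challenge, 1-h detection, room temperature; signal: Eu-cAMP/anti-cAMP TR-FRET, emission 671 nm; repeats: one well per compound, no replicates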
EP2 mod: EP2 receptor modulators, cAMP readout, primary screen, cell-based, HTRF cAMP, PGE2 stimulation; 260,000 tested, 0.83% active; AID 940, 2007; Prostaglandin E2 receptor EP2 subtype (Homo sapiens), P43116; induction, % at 25 µM; EP2-expressing cells, cAMP HTRF FRET, PGE2 co-stimulation;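 active = compounds whose cAMP rise, as percent of the full-agonist control response, exceeds 60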;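 also: rat C6 glioma line stably carrying human EP2 under a CMV promoter; the protocol text gives 20 µM as final concentration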
T cell modulator: modulators of CD8 T cell-vesicle binding, primary screen, mouse 2C CD8+ T cells, flow cytometry; 330,000 tested, 0.068% active; response (vesicle binding), % at 7 µM; 2C CD8+ T cell-vesicle binding; hits give low values;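 active = response, share of CD8 T cells binding vesicles, and their 90th percentile fluorescence all below set limits, cut at about 80% in these data, passing the limit was not always enough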;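 also: values below 100% mean blocked vesicle binding to the CD8+ T cells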
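Also added: QL9-peptide-loaded Drosophila micro-vesicles bearing Ld, ICAM-1 and B7-1; Test system: purified 2C TCR transgenic mouse naive CD8+ T cells; Measured by: cytometric PE anti-B7-1 and Alexa647 anti-CD8 signals after 1% paraformaldehyde fixation; Timing: binding step 1.5 h, 37 °C, antibody labelling 20 min, ice.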
Each line names hits and unclear results; the compound was inactive in the other large screens.

C/C(=N\NC(=O)CSCc1ccc(Cl)cc1)c1ccc(NC(=O)c2ccccc2)cc1	none
Cc1ccc(-n2nc3ccc(NC(=O)c4cccc([N+](=O)[O-])c4C)cc3n2)cc1	MC4R barr agon 8.9
CCCCN(CCCC)C(=O)C1(P(=O)(c2ccccc2)c2ccccc2)CCC1	EP2 mod 85
Cc1ccc(S(=O)(=O)NCCC(=O)OCC(=O)NC(=O)c2cccn2C)cc1	none
CN1C(=CC=C2C=C(I)C(=O)C(I)=C2)C(C)(C)c2ccccc21	Granule exo inh 89.0 (no result: T cell modulator)
CC(=O)C1CCC2C3CC=C4CC(SC(=N)N)CCC4(C)C3CCC12C (configuration not stated)	MC4R barr agon 15.2 (no result: PGE2 EP2 inh, EP2 mod, T cell modulator)
O=C(NC1CCCCC1)C(c1ccccc1F)N(Cc1ccco1)C(=O)Cc1cccs1 (configuration not stated)	EP2 mod 63.5 (no result: Granule exo inh, MC4R barr agon, MC4R antag cAMP, T cell modulator)
O=C(COC(=O)CC1CC2CCC1C2)Nc1ccccc1Cl (configuration not stated)	none (no result: PGE2 EP2 inh, EP2 mod)
COc1ccc2cc(C#N)c(SCC(=O)OC(C)C)nc2c1	EP2 mod 84.1 (no result: Granule exo inh, MC4R barr agon, MC4R antag cAMP, T cell modulator)
O=C(CNS(=O)(=O)c1cccc(Cl)c1)Nc1ccc(-c2nc3ccccc3s2)cc1	none
Cc1c(C)c(C)c(CO/N=C/c2cccs2)c(C)c1C	Granule exo inh 88
CCOC(=O)C1=C(Cc2ccc(Cl)cc2)C(=O)c2ccccc2C1=O	Granule exo inh 93.2
O=C(Nc1nnc(COc2ccc(F)cc2)s1)c1ccco1	none
Cc1ccc(CC(=O)N(C)CC(=O)Nc2ccc(N3CCOCC3)cc2)cc1C	none (no result: PGE2 EP2 inh, EP2 mod)
C/C(=N\NC(N)=S)C1=CCC2C3CC[C@H]4CC(O)CC[C@]4(C)C3CC[C@]12C (some centres not stated)	Granule exo inh 55.6 (no result: PGE2 EP2 inh, EP2 mod)
O=C1C2C3C=CC(C3=C3CCCCC3)C2C(=O)N1c1ccccc1 (configuration not stated)	Granule exo inh 79.9
CCOC(=O)CSc1nc(-c2ccccc2)nc2ccc(F)cc12	none
NS(=O)(=O)C1=C(Cl)CC2=NC(CCC(=O)O)=NS(=O)(O)=C2C1	PGE2 EP2 inh 45.4 (no result: Granule exo inh, MC4R barr agon, MC4R antag cAMP, T cell modulator)
Oc1c(Br)cc(Br)cc1CN(Cc1cc(Br)cc(Br)c1O)C1CCCCC1	PGE2 EP2 inh 40 (no result: Granule exo inh, MC4R barr agon, MC4R antag cAMP, T cell modulator)
N#Cc1ccc(OC(=O)c2ccc(N=C(N)N)cc2)cc1	PGE2 EP2 inh 75 (no result: Granule exo inh, MC4R barr agon, MC4R antag cAMP, T cell modulator)
Cc1cc(C)nc(N2CCC(C(=O)N3CCN(c4cc(Cl)ccc4C)CC3)CC2)n1	none
COc1ccc(NC(=S)NCCc2ccc(Cl)cc2)c(OC)c1	PGE2 EP2 inh 57.5
COc1cc(OC)c(CN2CCC(Cc3ccccc3)CC2)cc1Br	none (no result: PGE2 EP2 inh, EP2 mod)
CC1(C)NC(=O)N(CCCC(=O)Nc2ccc(C(F)(F)F)cc2)C1=O	none (no result: PGE2 EP2 inh, EP2 mod)
CCCCNC(=O)C1CCN(Cc2ccc(OCc3ccccc3)cc2)CC1	none
O=C(CSc1nnc(-c2ccccc2)o1)N(C1CCCCC1)C1CCCCC1	EP2 mod 76.3 (no result: Granule exo inh, MC4R barr agon, MC4R antag cAMP, T cell modulator)
COc1ccc(C2C(O)C(c3c[nH]c4ccccc34)=NN2C(=O)CCl)cc1 (configuration not stated)	MC4R barr agon 16 (no result: PGE2 EP2 inh, EP2 mod)
Cc1ccccc1CNC(=O)CC1C(=O)NCCN1CC1CCCCC1 (configuration not stated)	none
N=c1c2c(ncn1Cc1ccco1)Oc1ccc3ccccc3c1C2c1ccccc1 (configuration not stated)	none
CC[C@@H](NCCCn1cnc2c(SC)ncnc21)c1ccccc1	none (no result: PGE2 EP2 inh, EP2 mod, T cell modulator)
COc1ccc(CCNC(=O)c2cc3sc(Cl)cc3n2C)cc1OC	none
CSCC[C@H](NC(=O)c1cccc(S(=O)(=O)N2CCCCCC2)c1)c1nc2ccccc2[nH]1	none (no result: PGE2 EP2 inh, EP2 mod)
COc1cc(/C=N/NC(=O)CCn2c3ccccc3c3ccccc32)cc(OC)c1OC	none
O=C(NCc1ccccc1Cl)c1ccc(-c2ccccc2)cc1	MC4R barr agon 9.3
CCC(=O)Oc1ccc2c(C)cc(=O)oc2c1C(=O)CC	none
O=C(O)COc1ccc(/C=C/C(=O)c2ccc(C3CCCCC3)cc2)cc1	MC4R barr agon 8.8 (no result: PGE2 EP2 inh, EP2 mod)
CC(C)=N/N=C(\N)SCc1ccccc1	none
C#CC(=O)N(c1cccc(OC)c1)C(C(=O)NC1CCCC1)c1cccs1 (configuration not stated)	MC4R antag cAMP 34.7
O=C(Nc1ccccc1)C1(c2ccccc2)CC1(Cl)Cl (configuration not stated)	none
CCOC(=O)N1CCN(C(=O)c2ccc3c(=O)n(Cc4ccc(Cl)cc4)c(=S)[nH]c3c2)CC1	none (no result: PGE2 EP2 inh)
CCOc1ccc(CN(C)CC(=O)Nc2cccc(S(=O)(=O)N(C)c3ccccc3)c2)cc1	none
CCc1nnc(NC(=O)CSc2nc3cc(C)c(C)cc3cc2CC)s1	EP2 mod 68.7 (no result: Granule exo inh, MC4R barr agon, MC4R antag cAMP, T cell modulator)
CC(=O)Nc1ccc(S(=O)(=O)N2CCCN(S(=O)(=O)c3ccc(NC(C)=O)cc3)CC2)cc1	none
COc1ccc(CCN(C(=O)c2ccccc2)C2=CC3CCC(C2)N3C)cc1OC (configuration not stated)	none (no result: Granule exo inh, MC4R barr agon, MC4R antag cAMP, T cell modulator)
O=[N+]([O-])c1cc([N+](=O)[O-])c(Oc2c(F)ccc(F)c2F)cc1NN1CCCCC1	none (no result: PGE2 EP2 inh, EP2 mod)
C=CCNc1nnc(SC2CC(=O)N(c3ccc(OCCC)cc3)C2=O)s1 (configuration not stated)	Granule exo inh 66
CCCCCCCCCC[n+]1cccc2c3ccccc3ccc21	Granule exo inh 70, MC4R barr agon 49 (no result: T cell modulator)
O=C(NC(=S)Nc1ccc2oc(=O)ccc2c1)c1ccccc1F	MC4R barr agon 8.4
Oc1c(CN2CCOCC2)cc(CN2CCOCC2)c(O)c1O	none (no result: PGE2 EP2 inh, EP2 mod, T cell modulator)
CCOc1ccc(C2NC(=O)C(C#N)=C(S)N2c2cccc(C)c2)cc1OC (configuration not stated)	Granule exo inh 69.3
CCOc1cc(N2CCOCC2)c(OCC)cc1NC(=O)COC(=O)CCOc1ccc(C(C)(C)C)cc1	none (no result: PGE2 EP2 inh, EP2 mod)
Cc1ccsc1/C=C/C1=Cc2c(sc(NC(=O)CSc3n[nH]c(N)n3)c2C#N)C(C)(C)C1	Granule exo inh 101
CCOc1ccc(C(=O)C(CCC(CN(C)C)C(=O)c2ccc(OCC)cc2)CN(C)C)cc1 (configuration not stated)	Granule exo inh 60, MC4R barr agon 9.5 (no result: T cell modulator)
COC(=O)C1=C(C)N(Cc2ccccc2)C(=NCc2cccc(Cl)c2)N[C@H]1c1cccc(F)c1	MC4R barr agon 13 (no result: PGE2 EP2 inh, EP2 mod)
CCCc1nc2sc3c(=O)[nH]cnc3c2c2c1CCCC2	EP2 mod 71.7 (no result: Granule exo inh, MC4R barr agon, MC4R antag cAMP)
CCc1ccccc1NC(=O)CSc1nc2ccc(OC)cc2cc1C	EP2 mod 70 (no result: Granule exo inh, MC4R barr agon, MC4R antag cAMP, T cell modulator)
CCn1c(SCC(=O)Nc2sc3c(c2C#N)CCCC3)nnc1-c1ccncc1	none
